Assay outcomes as filed in PubChem.
Most compounds without a hit are left out; they make up all but 3.5% or so of the library.
Cneo AK release: Cryptococcus neoformans cell lysis inducers, primary screen, AK release luminescence, single concentration; 360,000 compounds, 0.2% hits; lysis activity, % at 15 µM; C. neoformans lysis, adenylate kinase release luminescence, 4 h; normalised: neutral wells 0, clomiphene wells 100;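 active = mean lysis activity across replicates of at least 80%, whatever share of replicates individually reach that level; inactive = mean lysis activity below 80%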
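Assay system: C. neoformans cells. Amount: yeast cell density of 5 × 10^6 cells/mL. Technique: AK luminescence. Buffer or medium: YPD. Times: static 4 h at 37 °C with compound, 1 h detection. Dosing: single-point compound dose. Read-out: lysis from increased AK signal.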
HIV Env fusion: inhibitors of HIV-1 Env-driven cell-cell fusion, primary screen, HeLa-JRFL effector, CEM21 target cells, luciferase. inhibition, % at 12.3 µM. 360,000 compounds, 1.1% hits;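 active = mean replicate inhibition score of at least 50 and every replicate individually at or above 50; inconclusive = only one of the two criteria met; inactive = mean below 50 and not all replicates reaching 50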;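 note: 0% = plate neutral controls and 100% = maraviroc near 300 nM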
esBAF inh: Bmi1 luciferase reporter increase in mESCs, primary screen, esBAF inhibitor project, mouse ES cells, Bmi1 luciferase knock-in, single point. 24 h; 100% = twice the neutral-well signal. reporter increase, % at 12.5 µM. 350,000 compounds, 2% hits; in the data active = activation above about 40%; inconclusive = no clear call, values can overlap the other calls;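 note: 0% = median of the plate's neutral control wells and 100% = double that signal; a rise in the Bmi1 reporter signal indicates esBAF inhibition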
ERAP1 HTS inh: human ERAP1 aminopeptidase inhibitors, primary screen, biochemical, single point, plate reader | Endoplasmic reticulum aminopeptidase 1 (Homo sapiens), Q9NZ08 | recombinant ERAP1, Leu-AMC fluorescence, 60 min | inhibition, % at 10.7 µM | 340,000 compounds, 0.15% hits | AID 652197, 2013;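 active = mean replicate inhibition of at least 30%, or all replicates individually reaching that 30% level; inactive = mean below 30% and not every replicate reaching it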;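 note: 0% = neutral control wells and 100% = L-leucinethiol positive control wells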
Target sequence (Q9NZ08 whole entry, looked up): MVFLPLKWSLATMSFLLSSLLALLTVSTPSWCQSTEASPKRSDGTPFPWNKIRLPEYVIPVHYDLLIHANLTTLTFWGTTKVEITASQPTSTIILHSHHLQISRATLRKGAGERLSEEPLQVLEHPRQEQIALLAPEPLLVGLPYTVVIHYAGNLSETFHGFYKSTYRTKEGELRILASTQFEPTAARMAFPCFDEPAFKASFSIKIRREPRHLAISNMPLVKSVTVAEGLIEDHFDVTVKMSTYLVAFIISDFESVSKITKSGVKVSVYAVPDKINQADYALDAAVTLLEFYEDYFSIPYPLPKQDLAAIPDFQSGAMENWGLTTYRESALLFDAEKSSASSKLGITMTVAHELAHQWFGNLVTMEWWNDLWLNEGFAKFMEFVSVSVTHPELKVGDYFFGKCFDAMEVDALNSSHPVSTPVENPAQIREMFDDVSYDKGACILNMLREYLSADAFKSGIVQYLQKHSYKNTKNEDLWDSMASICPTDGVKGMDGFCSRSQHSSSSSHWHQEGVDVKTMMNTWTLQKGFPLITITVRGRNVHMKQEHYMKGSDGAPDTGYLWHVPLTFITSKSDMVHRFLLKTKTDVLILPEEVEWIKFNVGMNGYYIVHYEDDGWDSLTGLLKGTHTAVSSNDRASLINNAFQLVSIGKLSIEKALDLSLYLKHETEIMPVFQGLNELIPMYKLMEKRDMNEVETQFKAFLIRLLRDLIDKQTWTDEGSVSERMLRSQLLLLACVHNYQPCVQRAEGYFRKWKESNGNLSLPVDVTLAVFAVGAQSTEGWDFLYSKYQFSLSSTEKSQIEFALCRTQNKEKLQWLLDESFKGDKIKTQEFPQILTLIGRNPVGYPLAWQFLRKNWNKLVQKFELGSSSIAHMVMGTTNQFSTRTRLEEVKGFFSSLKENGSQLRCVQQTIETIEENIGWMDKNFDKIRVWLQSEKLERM
Wnt bcat act: Wnt/beta-catenin pathway activators, primary screen, cell-based, plate reader, single point; Wnt/beta-catenin reporter cell assay, activator; activation, % at 9.35 µM; 300,000 compounds, 1.2% hits; AID 743398, 2014; in the data active = activation above about 30%, passing the limit was not always enough; inconclusive = no clear call, values can overlap the other calls;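 note: 0% = neutral control wells and 100% = positive control wells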
MITF TRPM1 HTS: activators of MITF-driven TRPM1 promoter reporter, primary screen, cell-based, SK-MEL-5, luciferase, single point; SK-MEL-5 TRPM1-promoter luciferase, 24 h; % of positive control, neutral wells = 0; activation, % at 12.5 µM; 300,000 compounds, 0.75% hits;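 active = mean activation of at least 80% with every replicate also reaching 80%; inconclusive = mean reaches 80% but some replicate falls short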;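 note: 0% = neutral control wells and 100% = parthenolide positive control wells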
Starred values were filed as active, the others as inactive; ! = not active in a repeat; [ ] = another dose, or the depositor's remark.

Results for Cc1noc(C)c1NC(=O)Nc1cccc2c1O[C@@H](CN(C)Cc1ccc(C(F)(F)F)cc1)[C@H](C)CN([C@@H](C)CO)C2=O ?
Cneo AK release: -14.2; HIV Env fusion: -151.3[16.7 µM]; esBAF inh: -2.8

How did CC(CC(=O)Nc1ccc2c(c1)OCO2)c1ccccc1 (stereo unspecified) do in these assays?
Cneo AK release: -0.1; HIV Env fusion: -26.8; esBAF inh: 17.3; ERAP1 HTS inh: -3.1; Wnt bcat act: 5.9; MITF TRPM1 HTS: 41.3

How did Cc1ccc(NC(=S)NC(=O)C2CCCC2)c(Br)c1 do in these assays?
Cneo AK release: 3.4; HIV Env fusion: -204.0; esBAF inh: 67.5*; ERAP1 HTS inh: -2.0; Wnt bcat act: 52.8*; MITF TRPM1 HTS: 97.0*

Results for COc1ccc(CN(C)C[C@@H]2OCCCC[C@@H](C)Oc3ccc(NC(=O)c4ccccc4)cc3C(=O)N([C@H](C)CO)C[C@@H]2C)cc1 ?
Cneo AK release: 85.8*; HIV Env fusion: -31.0[16.7 µM]; esBAF inh: -5.7; ERAP1 HTS inh: -2.9

How did CO[C@H]1CN(C)C(=O)c2cc(NC(=O)C3CCCC3)ccc2OC[C@@H](C)N(C(=O)CC2CC2)C[C@H]1C do in these assays?
Cneo AK release: 4.3; HIV Env fusion: -4.6[16.7 µM]; esBAF inh: -3.2; ERAP1 HTS inh: 1.4

What do the screens show for `Cc1ccccc1NC1=C/C(=N\S(=O)(=O)c2cccs2)c2ccccc2C1=O`?
Cneo AK release: 0.4; HIV Env fusion: 120.6*; esBAF inh: -73.7; Wnt bcat act: -28.5

What do the screens show for `C[C@@H]1CN([C@@H](C)CO)C(=O)Cc2cc(NC(=O)C3CCCCC3)ccc2O[C@@H]1CN(C)C(=O)Nc1ccc2c(c1)OCO2`?
Cneo AK release: 23.5; esBAF inh: -0.5; ERAP1 HTS inh: -0.1

How did COc1ccc(S(=O)(=O)N2Cc3ccccc3CC2C(=O)Nc2nccs2)cc1 (stereo unspecified) do in these assays?
Cneo AK release: -4.7; HIV Env fusion: -58.0; esBAF inh: 50.4*; MITF TRPM1 HTS: 44.0

How did Cc1cc(C(=O)Nc2cccc3c2O[C@@H](CN(C)S(C)(=O)=O)[C@H](C)CN([C@H](C)CO)C3=O)n(C)n1 do in these assays?
Cneo AK release: 1.1; HIV Env fusion: -23.8[16.7 µM]; esBAF inh: -5.6; ERAP1 HTS inh: 0.5

Results for CCS(=O)(=O)N1Cc2ccccc2CC1C(=O)Nc1ccc(F)cc1 (stereo unspecified) ?
HIV Env fusion: -5.4; Wnt bcat act: -1.9; MITF TRPM1 HTS: 25.8

How did COc1cccc(OCc2nc3ccccc3c(=O)n2N)c1 do in these assays?
Cneo AK release: 10.5; esBAF inh: 46.6*; ERAP1 HTS inh: -4.0; Wnt bcat act: -2.9; MITF TRPM1 HTS: 33.5

How did C[C@H](CO)N1C[C@H](C)[C@H](CN(C)S(=O)(=O)c2cccs2)Oc2ccc(NC(=O)Nc3ccccc3)cc2CC1=O do in these assays?
Cneo AK release: -4.8; HIV Env fusion: 105.5*[16.7 µM]; esBAF inh: 6.8; ERAP1 HTS inh: -1.7

What do the screens show for `C[C@@H]1CCCCO[C@@H](CN(C)S(=O)(=O)c2cn(C)cn2)[C@@H](C)CN([C@H](C)CO)C(=O)c2cc(NS(=O)(=O)c3ccc(Cl)cc3)ccc2O1`?
Cneo AK release: 1.5; HIV Env fusion: 7.0[16.7 µM]; esBAF inh: -12.9; ERAP1 HTS inh: -6.8

What do the screens show for `C[C@@H]1CN([C@H](C)CO)C(=O)c2cc(C#Cc3cccnc3)cnc2O[C@@H]1CN(C)Cc1ccccc1`?
Cneo AK release: 46.1; HIV Env fusion: 6.1[16.7 µM]; ERAP1 HTS inh: 1.9

What do the screens show for `CC1CCN(c2ccc(C(=O)NCCc3ccccc3)cn2)CC1`?
Cneo AK release: -0.4; HIV Env fusion: -58.3; esBAF inh: 50.4*; MITF TRPM1 HTS: 64.6

How did N#Cc1cccc(NC(=O)COC(=O)Cn2nc(-c3ccccc3)oc2=O)c1 do in these assays?
Cneo AK release: 1.3; esBAF inh: -2.9; ERAP1 HTS inh: -5.0; Wnt bcat act: 37.8*; MITF TRPM1 HTS: 10.7

Results for O=C(NCc1ccccn1)c1cc(-c2ccc(-c3ccccc3)cc2)nc2ccccc12 ?
HIV Env fusion: -126.5; esBAF inh: 45.3*; ERAP1 HTS inh: 22.4; Wnt bcat act: -8.4; MITF TRPM1 HTS: 22.9

What do the screens show for `c1csc(CNc2ncnc3sccc23)c1`?
Cneo AK release: -2.6; HIV Env fusion: 80.0*; esBAF inh: -27.0

How did COCC(=O)N(C)C[C@@H]1Oc2ncc(-c3ccc(C)cc3)cc2C(=O)N([C@@H](C)CO)C[C@@H]1C do in these assays?
Cneo AK release: -0.9; HIV Env fusion: 6.7[16.7 µM]; esBAF inh: -2.5; ERAP1 HTS inh: 0.6

Results for C/C(=N\NC(=O)c1cccs1)c1ccc2ccccc2c1 ?
Cneo AK release: -0.4; HIV Env fusion: -30.3; esBAF inh: 52.3*; ERAP1 HTS inh: -0.4; Wnt bcat act: 9.4; MITF TRPM1 HTS: 65.7

How did COC(=O)C1=C(C)N(Cc2cccc(C(F)(F)F)c2)C(=NCc2ccc(C(F)(F)F)cc2)NC1c1ccc(Cl)cc1 (stereo unspecified) do in these assays?
HIV Env fusion: inconclusive; ERAP1 HTS inh: -2.9; Wnt bcat act: -28.1

What do the screens show for `CCCNC(=O)[C@H]1[C@H](CO)[C@H]2Cn3c(cccc3=O)[C@H]2N1C(=O)C1CC1`?
ERAP1 HTS inh: 0.0

What do the screens show for `CC(C)c1nc(-c2ccc([N+](=O)[O-])cc2)cs1`?
Cneo AK release: -3.0; HIV Env fusion: -44.4; esBAF inh: 55.3*; MITF TRPM1 HTS: 67.6

What do the screens show for `O=C(Nc1ccccc1)c1nnsc1S(=O)c1ccc(Cl)cc1` (stereo unspecified)?
Cneo AK release: -5.0; esBAF inh: 43.8*; Wnt bcat act: -2.6; MITF TRPM1 HTS: -28.7

What do the screens show for `Cc1ccc2nc(-c3ccc(NC(=O)COCC(=O)O)cc3)sc2c1`?
Cneo AK release: -9.6; HIV Env fusion: -15.8; Wnt bcat act: 38.2*

Results for CC(=O)N(C)c1ccc(NCc2cc(=O)oc3cc(C)c(O)cc23)cc1 ?
Cneo AK release: 0.9; HIV Env fusion: -15.6; esBAF inh: 80.1*; ERAP1 HTS inh: -1.4; Wnt bcat act: 0.8; MITF TRPM1 HTS: -20.9

What do the screens show for `Cc1cc(C(=O)COC(=O)c2ccc(Br)o2)c(C)n1C`?
Cneo AK release: -0.5; HIV Env fusion: -49.0; esBAF inh: 44.5*; ERAP1 HTS inh: 1.0; Wnt bcat act: 17.0; MITF TRPM1 HTS: 111.5*

What do the screens show for `CCSc1ncccc1C(=O)N[C@@H](CCSC)C(=O)OC`?
Cneo AK release: -0.1; HIV Env fusion: 10.9; ERAP1 HTS inh: -4.0; Wnt bcat act: 45.3*
